# Source: ChEMBL document CHEMBL1127506, “Novel ligands specific for mitochondrial benzodiazepine receptors: 6-arylpyrrolo[2,1-d][1,5]benzothiazepine derivatives. Synthesis, structure-activity relationships, and molecular modeling studies” (J Med Chem, 1994)
# Biological target: T1, Translocator protein (Rattus norvegicus, UniProt P16257)
# Test: Displacement of [3H]-PK 11195 from peripheral (mitochondrial) benzodiazepine receptor; call rule not given here
# T1 sequence (P16257 whole entry, looked up): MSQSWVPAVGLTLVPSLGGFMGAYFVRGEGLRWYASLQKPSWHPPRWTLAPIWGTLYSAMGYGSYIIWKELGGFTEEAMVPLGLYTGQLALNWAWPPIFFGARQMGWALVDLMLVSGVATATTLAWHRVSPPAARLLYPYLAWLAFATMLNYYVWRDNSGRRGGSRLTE
row,SMILES,IC50 [nM]
1,O=C1c2cccn2-c2ccccc2[S+]([O-])C1c1ccccc1 (centres undefined),14700
2,CCCC(=O)OC1=C(c2ccc(OC)cc2)[S+]([O-])c2ccccc2-n2cccc21 (centres undefined),270
3,COc1ccc(C2=C(OC(C)=O)c3cccn3-c3ccccc3[S+]2[O-])cc1 (centres undefined),2090
4,CCCC(=O)OC1=C(c2ccccc2)Sc2ccccc2-n2cccc21,22
5,COc1ccc(C2Sc3ccccc3-n3cccc3C2=O)cc1 (centres undefined),2090
6,CC(=O)OC1=C(c2ccccc2)Sc2c(Cl)cccc2-n2cccc21,8
7,COc1ccc(C2Sc3ccc(Cl)cc3-n3cccc3C2=O)cc1 (centres undefined),1410
8,O=C1CSc2ccccc2-n2cccc21,> 14000
9,CC(=O)OC1=C(c2ccccc2)Sc2cc(Cl)ccc2-n2cccc21,230
10,COc1ccc(C2=C(OS(C)(=O)=O)c3cccn3-c3ccccc3S2)cc1,95
11,CN(C)C(=O)OC1=C(c2ccccc2)Sc2ccccc2-n2cccc21,9
12,CCC(=O)OC1=C(c2ccccc2)Sc2ccccc2-n2cccc21,67
13,COc1ccc(C2Sc3ccc(C(F)(F)F)cc3-n3cccc3C2=O)cc1 (centres undefined),6210
14,O=C1c2cccn2-c2ccccc2SC1c1ccccc1 (centres undefined),1220
15,CC(=O)OC1=C(c2ccccc2)Sc2ccccc2-n2cccc21,20
16,COc1ccc(C2=C(OC(C)=O)c3cccn3-c3ccccc3S2(=O)=O)cc1,640
17,CCC(=O)OC1=C(c2ccccc2)Sc2ccc(Cl)cc2-n2cccc21,820
18,CS(=O)(=O)OC1=C(c2ccccc2)Sc2ccccc2-n2cccc21,60
19,CC(=O)OC1=C(c2ccccc2)[S+]([O-])c2ccccc2-n2cccc21 (centres undefined),690
20,CCCCC(=O)OC1=C(c2ccccc2)Sc2ccccc2-n2cccc21,48
21,CCCCCC(=O)OC1=C(c2ccccc2)Sc2ccccc2-n2cccc21,23
22,COc1ccc(C2C(=O)c3cccn3-c3ccccc3[S+]2[O-])cc1 (centres undefined),23000
23,CC(=O)OC1=C(c2ccccc2)S(=O)(=O)c2ccccc2-n2cccc21,1140

# Now from value to compound:
row,IC50 [nM],SMILES
1,20,COc1ccc(C2=C(OC(C)=O)c3cccn3-c3cccc(Cl)c3S2)cc1
2,490,CCC(=O)OC1=C(c2ccc(OC)cc2)Sc2ccc(Cl)cc2-n2cccc21
3,240,COc1ccc(C2=C(OC(C)=O)c3cccn3-c3ccc(Cl)cc3S2)cc1
4,1810,COc1ccc(C2=C(OC(C)=O)c3cccn3-c3cc(OC)ccc3S2)cc1
5,650,COc1ccc(C2=C(OC(C)=O)c3cccn3-c3cc(Cl)ccc3S2)cc1
6,30,CCC(=O)OC1=C(c2ccc(OC)cc2)Sc2ccccc2-n2cccc21
7,2950,CCC(=O)OC1=C(c2ccc(OC)cc2)Sc2ccc(C(F)(F)F)cc2-n2cccc21
8,560,CC(=O)OC1=C(c2ccccc2)Sc2ccc(Cl)cc2-n2cccc21
9,9,COc1ccc(C2=C(OC(=O)N(C)C)c3cccn3-c3ccccc3S2)cc1
10,34,COc1ccc(C2=C(OC(C)=O)c3cccn3-c3ccccc3S2)cc1
11,4530,COc1ccc(C2=C(OC(C)=O)c3cccn3-c3cc(C(F)(F)F)ccc3S2)cc1
12,28,CCCC(=O)OC1=C(c2ccc(OC)cc2)Sc2ccccc2-n2cccc21
13,290,COc1ccc(C2=C(OC(=O)N(C)C)c3cccn3-c3cc(C(F)(F)F)ccc3S2)cc1
14,170,COc1ccc(C2=C(OC(=O)N(C)C)c3cccn3-c3cc(Cl)ccc3S2)cc1

# Biological target: T1, Translocator protein
# Test: Displacement of [3H]-PK 11195 from peripheral (mitochondrial) benzodiazepine receptor (inactive)
# Method in brief: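 Male CD rat cortex (about 150 g) homogenized in ice-cold 50 mM PBS, pH 7.4, spun at 50000g for 10 min, and washed three times. 10 mg original wet tissue incubated with 1 nM [3H]PK 11195 and 8–12 drug concentrations (highest 10^-5 M) for 120 min at 4 °C. Nonspecific binding with 1 μM PK 11195. GF/B filtration, scintillation counting, triplicate points, IC50 by nonlinear curve fitting.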
row,SMILES,IC50
1,O=C1c2cccn2-c2ccccc2S(=O)(=O)C1c1ccccc1 (centres undefined),Not Active
2,COc1ccc([C@H]2Sc3ccccc3-n3cccc3[C@H]2OC(C)=O)cc1,Not Active

# Next, values leading:
row,IC50,SMILES
1,Not Active,COc1ccc(C2=C(OC(=O)c3ccncc3)c3cccn3-c3ccccc3S2)cc1
2,Not Active,COc1ccc(C2=C(OC(=O)c3cccnc3)c3cccn3-c3ccccc3S2)cc1
3,Not Active,COc1ccc(C2=C(OC(=O)c3c(OC)cc(OC)cc3OC)c3cccn3-c3ccccc3S2)cc1
4,Not Active,COc1ccc(C2=C(OC(=O)c3c(OC)cc(OC)cc3OC)c3cccn3-c3cc(Cl)ccc3S2)cc1
5,Not Active,COc1ccc(C2=C(OC(=O)c3c(OC)cc(OC)cc3OC)c3cccn3-c3cc(C(F)(F)F)ccc3S2)cc1
